Each block holds one molecule with its values, some of them ahead of it.
Assays:
[1] = tested on: Panel NCI-60 (60 carcinoma cell lines); experiment: Cytostatic effect against human cancer cell line; (Range=-4.01 to -5.65); type: functional; details: read-out: Log TGI (converted)
How it was run: (§1)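 NCI 60 human tumour cell line panel, entered after a three-cell-line prescreen. Five concentrations at 10-fold dilutions: 10-4, 10-5, 10-6, 10^-7 and 10^-8 M. Results given as log values of growth inhibitory power (GI50) and cytostatic effect.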

[2] = tested on: Panel NCI-60 (60 carcinoma cell lines); experiment: Growth inhibitory power against human cancer cell line; (Range=-4.04 to -6.08); type: functional; how it was run: as §1
[3] = tested on: Panel NCI-60 (60 carcinoma cell lines); experiment: Cytotoxic effect against human cancer cell line; (Range=-4.01 to -5.01); type: functional
How it was run: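 NCI 60-cell-line panel, tested at five 10-fold dilutions from 10^-4 M down to 10^-8 M. Results are expressed as log values of growth inhibitory power (GI50) and cytostatic effect.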

Rattus norvegicus [4] = organism: Rattus norvegicus; experiment: Inhibitory effect on mitochondrial respiration in […]-uncoupled rat liver mitochondria; Activity measured as succinate-O2 activity adding succinate; type: functional
How it was run: (§2)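 Isolated coupled rat liver mitochondria; compound at 35 µM. Oxygen consumption was measured polarographically with a Clark electrode. Reactions were started with a saturating amount of substrate: glutamate/malate (NADH-O2), succinate (succinate-O2) or ascorbate/TMPD (Complex IV). The uncoupled rate was obtained by adding 2,4-dinitrophenol. The respiratory control index was also derived. Rates are in ngA oxygen/min/mg protein, mean of five and eight independent measures.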

Rattus norvegicus [5] = organism: Rattus norvegicus; experiment: Inhibitory effect on mitochondrial respiration in […]-uncoupled rat liver mitochondria; Activity measured as NADH-O2 activity adding glutamate/malate; type: functional; how it was run: as §2
Rattus norvegicus [6] = organism: Rattus norvegicus; experiment: Compound was tested against rat liver mitochondria respiration; Activity as respiratory control index measured as succinate-O2 activity adding succinate; type: functional; how it was run: as §2
Rattus norvegicus [7] = organism: Rattus norvegicus; experiment: Compound was tested against rat liver mitochondria respiration; Activity as respiratory control index measured as NADH-O2 activity adding glutamate/malate; type: functional; how it was run: as §2
Rattus norvegicus [8] = organism: Rattus norvegicus; experiment: Inhibitory effect on mitochondrial respiration in […]-uncoupled rat liver mitochondria; Activity measured as TMPD test complex IV activity adding ascorbate; type: functional; how it was run: as §2
Rattus norvegicus [9] = organism: Rattus norvegicus; experiment: Compound was tested against rat liver mitochondria respiration; Activity as respiratory control index measured as TMPD test complex IV activity adding ascorbate; type: functional; how it was run: as §2
Rattus norvegicus [10] = organism: Rattus norvegicus; experiment: Inhibitory effect on mitochondrial respiration in coupled rat liver mitochondria at 35 uM concentration measured as succinate-O2 activity adding succinate; State 3
Rattus norvegicus [11] = organism: Rattus norvegicus; experiment: Inhibitory effect on mitochondrial respiration in coupled rat liver mitochondria at 35 uM concentration measured as succinate-O2 activity adding succinate; State 4
Rattus norvegicus [12] = organism: Rattus norvegicus; experiment: Inhibitory effect on mitochondrial respiration in coupled rat liver mitochondria at 35 uM concentration measured as NADH-O2 activity adding glutamate/malate; State 4
Rattus norvegicus [13] = organism: Rattus norvegicus; experiment: Inhibitory effect on mitochondrial respiration in coupled rat liver mitochondria at 35 uM concentration measured as NADH-O2 activity adding glutamate/malate; State 3
Rattus norvegicus [14] = organism: Rattus norvegicus; experiment: Inhibitory effect on mitochondrial respiration in coupled rat liver mitochondria at 35 uM concentration measured as TMPD test complex IV activity adding ascorbate; State 3
Rattus norvegicus [15] = organism: Rattus norvegicus; experiment: Inhibitory effect on mitochondrial respiration in coupled rat liver mitochondria at 35 uM concentration measured as TMPD test complex IV activity adding ascorbate; State 4
K562 = experiment: Growth inhibitory power against human leukemia (K-562)cell line; type: functional; how it was run: as §1
RXF 393 = experiment: Growth inhibitory power against human renal (RXF 393) cell line; type: functional; how it was run: as §1
COLO 205 = experiment: Growth inhibitory power against human colon (COLO 205) cell line; type: functional; how it was run: as §1
OVCAR-3 = experiment: Growth inhibitory power against human ovarian (OVCAR-3) cell line cell line; type: functional; how it was run: as §1

Compound: COc1ccc(OC)c2c1ncc1c2nc2sccn21
TGI [1]: < 2240 nM
GI50 [2]: < 832 nM
LC50 (50% lethal concentration) [3]: < 9770 nM

Compound: COc1ccc(OC)c([N+](=O)[O-])c1-c1nc2sc(C)c(C)n2c1/C=N/N=C(N)N
TGI [1]: < 2240 nM
GI50 [2]: < 832 nM
LC50 (50% lethal concentration) [3]: < 9770 nM

Compound: COc1ccc(OC)c(-c2nc3sccn3c2/C=N/N=C(N)N)c1
TGI [1]: < 2240 nM
GI50 [2]: < 832 nM
LC50 (50% lethal concentration) [3]: < 9770 nM

Compound: CC(/C=N/NC(=N)N)=N/NC(=N)N
Actvity (ngAoxigen/min/mg of RLM) (Rattus norvegicus [4]): 169
Actvity (ngAoxigen/min/mg of RLM) (Rattus norvegicus [5]): 106
Actvity (Rattus norvegicus [6]): 3.7
Actvity (Rattus norvegicus [7]): 4.9
Actvity (ngAoxigen/min/mg of RLM) (Rattus norvegicus [8]): 156
Actvity (Rattus norvegicus [9]): 1.7
Actvity (ngAoxigen/min/mg of RLM) (Rattus norvegicus [10]): 141
Actvity (ngAoxigen/min/mg of RLM) (Rattus norvegicus [11]): 39.2
Actvity (ngAoxigen/min/mg of RLM) (Rattus norvegicus [12]): 17.9
Actvity (ngAoxigen/min/mg of RLM) (Rattus norvegicus [13]): 80
Actvity (ngAoxigen/min/mg of RLM) (Rattus norvegicus [14]): 128
Actvity (ngAoxigen/min/mg of RLM) (Rattus norvegicus [15]): 91.1

Compound: COc1ccc(OC)c([N+](=O)[O-])c1-c1nc2scc(C)n2c1/C=N/N=C(N)N
TGI [1]: < 2240 nM
GI50 [2]: < 832 nM
LC50 (50% lethal concentration) [3]: < 9770 nM

Compound: COc1cc([N+](=O)[O-])c(OC)cc1-c1nc2sc(C)cn2c1/C=N/N=C(N)N
TGI [1]: < 2240 nM
GI50 [2]: < 832 nM
LC50 (50% lethal concentration) [3]: < 9770 nM

Compound: COc1ccc(OC)c([N+](=O)[O-])c1-c1nc2sccn2c1/C=N/N=C(N)N
TGI [1]: < 2240 nM
GI50 [2]: < 832 nM
LC50 (50% lethal concentration) [3]: < 9770 nM

GI50 (K562): 1910 nM
GI50 (COLO 205): 1550 nM
GI50 (OVCAR-3): 589 nM
Compound: COc1cc([N+](=O)[O-])c(OC)cc1-c1nc2sc(Cl)cn2c1/C=N/N=C(N)N
Actvity (ngAoxigen/min/mg of RLM) (Rattus norvegicus [4]): 81.7
Actvity (ngAoxigen/min/mg of RLM) (Rattus norvegicus [5]): 74.2
Actvity (Rattus norvegicus [6]): 1.7
Actvity (Rattus norvegicus [7]): 2.3
Actvity (ngAoxigen/min/mg of RLM) (Rattus norvegicus [8]): 158
Actvity (Rattus norvegicus [9]): 1.5
GI50 (RXF 393): 1450 nM
Actvity (ngAoxigen/min/mg of RLM) (Rattus norvegicus [10]): 54.9
Actvity (ngAoxigen/min/mg of RLM) (Rattus norvegicus [11]): 33.4
Actvity (ngAoxigen/min/mg of RLM) (Rattus norvegicus [12]): 23.1
Actvity (ngAoxigen/min/mg of RLM) (Rattus norvegicus [13]): 47.7
Actvity (ngAoxigen/min/mg of RLM) (Rattus norvegicus [14]): 142
Actvity (ngAoxigen/min/mg of RLM) (Rattus norvegicus [15]): 98

Compound: N=C(N)N/N=C/c1c(-c2cc(O)ccc2O)nc2sccn12
TGI [1]: < 2240 nM
GI50 [2]: < 832 nM
LC50 (50% lethal concentration) [3]: < 9770 nM

Compound: COc1cc2ncc3c(nc4sccn43)c2cc1OC
TGI [1]: < 2240 nM
GI50 [2]: < 832 nM
LC50 (50% lethal concentration) [3]: < 9770 nM

Compound: COc1cc([N+](=O)[O-])c(OC)cc1-c1nc2sc(C)c(C)n2c1/C=N/N=C(N)N
TGI [1]: < 2240 nM
GI50 [2]: < 832 nM
LC50 (50% lethal concentration) [3]: < 9770 nM

Compound: COc1ccc(OC)c([N+](=O)[O-])c1-c1nc2sc(C)cn2c1/C=N/N=C(N)N
TGI [1]: < 2240 nM
GI50 [2]: < 832 nM
LC50 (50% lethal concentration) [3]: < 9770 nM

Compound: CCCc1cn2c(/C=N/N=C(N)N)c(-c3c(OC)ccc(OC)c3[N+](=O)[O-])nc2s1
TGI [1]: < 2240 nM
GI50 [2]: < 832 nM
LC50 (50% lethal concentration) [3]: < 9770 nM

Compound: COc1cc([N+](=O)[O-])c(OC)cc1-c1nc2n(c1/C=N/N=C(N)N)CCS2
TGI [1]: < 2240 nM
GI50 [2]: < 832 nM
LC50 (50% lethal concentration) [3]: < 9770 nM

Compound: COc1cc(OC)c([N+](=O)[O-])cc1-c1nc2sccn2c1/C=N/N=C(N)N
TGI [1]: < 2240 nM
GI50 [2]: < 832 nM
LC50 (50% lethal concentration) [3]: < 9770 nM

Compound: COc1ccc(-c2nc3sccn3c2/C=N/N=C(N)N)cc1OC
TGI [1]: < 2240 nM
GI50 [2]: < 832 nM
LC50 (50% lethal concentration) [3]: < 9770 nM

Compound: COc1cc([N+](=O)[O-])c(OC)cc1-c1nc2scc(C)n2c1/C=N/N=C(N)N
TGI [1]: < 2240 nM
GI50 [2]: < 832 nM
LC50 (50% lethal concentration) [3]: < 9770 nM

Compound: O=C1C=CC(=O)c2c1ncc1c2nc2sccn21
TGI [1]: < 2240 nM
GI50 [2]: < 832 nM
LC50 (50% lethal concentration) [3]: < 9770 nM

Compound: COc1ccc(OC)c([N+](=O)[O-])c1-c1nc2n(c1/C=N/N=C(N)N)CCS2
TGI [1]: < 2240 nM
GI50 [2]: < 832 nM
LC50 (50% lethal concentration) [3]: < 9770 nM

Compound: N=C(N)/N=N/c1ccc(NNC(=N)N)c2ncc3c(nc4sccn43)c12
TGI [1]: < 2240 nM
GI50 [2]: < 832 nM
LC50 (50% lethal concentration) [3]: < 9770 nM

Compound: COc1cc([N+](=O)[O-])c(OC)cc1-c1nc2sccn2c1/C=N/NC(=N)N
TGI [1]: < 2240 nM
GI50 [2]: < 832 nM
LC50 (50% lethal concentration) [3]: < 9770 nM

Compound: COc1ccc(OC)c([N+](=O)[O-])c1-c1nc2sc(Cl)cn2c1/C=N/N=C(N)N
TGI [1]: < 2240 nM
GI50 [2]: < 832 nM
LC50 (50% lethal concentration) [3]: < 9770 nM

Compound: COc1cc(-c2nc3sccn3c2/C=N/N=C(N)N)c([N+](=O)[O-])cc1OC
TGI [1]: < 2240 nM
GI50 [2]: < 832 nM
LC50 (50% lethal concentration) [3]: < 9770 nM

Compound: N=C(N)N/N=C/c1c(-c2ccc(O)c(O)c2)nc2sccn12
TGI [1]: < 2240 nM
GI50 [2]: < 832 nM
LC50 (50% lethal concentration) [3]: < 9770 nM

Source: ChEMBL document CHEMBL1143617, “Potential antitumor agents. 37. Synthesis and antitumor activity of guanylhydrazones from imidazo[2,1-b]thiazoles and from the new heterocyclic system thiazolo[2',3':2,3]imidazo[4,5-c]quinoline” (2005)
